{"source": "ChEMBL document CHEMBL5046304", "about": "“Novel Pyridazin-3(2H)-one-Based Guanidine Derivatives as Potential DNA Minor Groove Binders with Anticancer Activity” (ACS Med Chem Lett, 2022)", "key": {"NCI-H460": {"tested_on": "NCI-H460", "assay": "Cytotoxicity against human NCI-H460 cells assessed as reduction in cell viability at 100 uM after […] by MTT assay", "type": "functional", "how_it_was_run": "(§1)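 Percentage inhibition of cell viability; values are means of three experiments.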"}, "A2780 [1]": {"tested_on": "A2780", "assay": "Cytotoxicity against human A2780 cells assessed as reduction in cell viability at 100 uM after 96 hrs by MTT assay", "type": "functional", "how_it_was_run": "as §1"}, "MCF7": {"tested_on": "MCF7", "assay": "Cytotoxicity against human MCF7 cells assessed as reduction in cell viability at 100 uM after 96 hrs by MTT assay", "type": "functional", "how_it_was_run": "as §1"}, "Salmon testes DNA": {"tested_on": "Salmon testes DNA", "assay": "Binding affinity to salmon sperm DNA assessed as thermal stability by measuring change in melting temperature at 15 uM at pH 7 by spectrophotometric analysis", "type": "nucleic-acid assay", "settings": "Salmo salar"}, "A2780 [2]": {"tested_on": "A2780", "assay": "Cytotoxicity against human A2780 cells assessed as reduction in cell viability measured after 96 hrs by MTT assay", "type": "functional, cell-based", "settings": "A2780, 96 h"}}, "data": [{"smiles": "N=C(N)NCc1cnn(Cc2ccccc2)c(=O)c1", "values": [{"measurement": "inhibition at 100 µM", "setting": "NCI-H460", "value": 1, "unit": "%"}, {"measurement": "inhibition at 100 µM", "setting": "A2780 [1]", "value": 40, "unit": "%"}, {"measurement": "inhibition at 100 µM", "setting": "MCF7", "value": 13, "unit": "%"}]}, {"smiles": "Cc1cc(=O)n(C)nc1CNC(=N)N", "values": [{"measurement": "inhibition at 100 µM", "setting": "NCI-H460", "value": 2, "unit": "%"}, {"measurement": "inhibition at 100 µM", "setting": "A2780 [1]", "value": 20, "unit": "%"}, {"measurement": "inhibition at 100 µM", "setting": "MCF7", "value": 12, "unit": "%"}]}, {"smiles": "N=C(N)NCc1ccc(Cn2nc(CNC(=N)N)ccc2=O)cc1", "values": [{"measurement": "ΔTm", "setting": "Salmon testes DNA", "value": 1.4, "unit": "°C"}]}, {"smiles": "Cn1nc(CNC(=N)N)ccc1=O", "values": [{"measurement": "inhibition at 100 µM", "setting": "NCI-H460", "value": 4, "unit": "%"}, {"measurement": "inhibition at 100 µM", "setting": "A2780 [1]", "value": 11, "unit": "%"}, {"measurement": "inhibition at 100 µM", "setting": "MCF7", "value": 20, "unit": "%"}]}, {"smiles": "Cc1cc(=O)n(Cc2ccc(CCl)cc2)nc1CNC(=N)N", "values": [{"measurement": "IC50", "setting": "A2780 [2]", "value": "> 100", "unit": "µM"}, {"measurement": "inhibition at 100 µM", "setting": "NCI-H460", "value": 7, "unit": "%"}, {"measurement": "inhibition at 100 µM", "setting": "A2780 [1]", "value": 54, "unit": "%"}, {"measurement": "inhibition at 100 µM", "setting": "MCF7", "value": 25, "unit": "%"}]}, {"smiles": "N=C(N)NCc1ccnn(Cc2ccccc2)c1=O", "values": [{"measurement": "inhibition at 100 µM", "setting": "NCI-H460", "value": 15, "unit": "%"}, {"measurement": "inhibition at 100 µM", "setting": "A2780 [1]", "value": 41, "unit": "%"}, {"measurement": "inhibition at 100 µM", "setting": "MCF7", "value": 46, "unit": "%"}]}, {"smiles": "N=C(N)NCc1ccc(Cn2nccc(CNC(=N)N)c2=O)cc1", "values": [{"measurement": "ΔTm", "setting": "Salmon testes DNA", "value": 1.1, "unit": "°C"}]}, {"smiles": "Cn1nccc(CNC(=N)N)c1=O", "values": [{"measurement": "inhibition at 100 µM", "setting": "NCI-H460", "value": 1, "unit": "%"}, {"measurement": "inhibition at 100 µM", "setting": "A2780 [1]", "value": 18, "unit": "%"}, {"measurement": "inhibition at 100 µM", "setting": "MCF7", "value": 1, "unit": "%"}]}, {"smiles": "COCc1ccc(Cn2nccc(CNC(=N)N)c2=O)cc1", "values": [{"measurement": "inhibition at 100 µM", "setting": "NCI-H460", "value": 1, "unit": "%"}, {"measurement": "inhibition at 100 µM", "setting": "A2780 [1]", "value": 38, "unit": "%"}]}, {"smiles": "Cc1cc(=O)n(Cc2ccc(CF)cc2)nc1CNC(=N)N", "values": [{"measurement": "inhibition at 100 µM", "setting": "NCI-H460", "value": 5, "unit": "%"}, {"measurement": "inhibition at 100 µM", "setting": "A2780 [1]", "value": 34, "unit": "%"}, {"measurement": "inhibition at 100 µM", "setting": "MCF7", "value": 13, "unit": "%"}]}, {"smiles": "Cn1ncc(CNC(=N)N)cc1=O", "values": [{"measurement": "inhibition at 100 µM", "setting": "NCI-H460", "value": 13, "unit": "%"}, {"measurement": "inhibition at 100 µM", "setting": "A2780 [1]", "value": 24, "unit": "%"}, {"measurement": "inhibition at 100 µM", "setting": "MCF7", "value": 2, "unit": "%"}]}, {"smiles": "Cc1cc(=O)n(Cc2ccccc2)nc1CNC(=N)N", "values": [{"measurement": "inhibition at 100 µM", "setting": "NCI-H460", "value": 2, "unit": "%"}, {"measurement": "inhibition at 100 µM", "setting": "A2780 [1]", "value": 23, "unit": "%"}, {"measurement": "inhibition at 100 µM", "setting": "MCF7", "value": 18, "unit": "%"}]}, {"smiles": "N=C(N)NCc1ccc(Cn2ncc(CNC(=N)N)cc2=O)cc1", "values": [{"measurement": "ΔTm", "setting": "Salmon testes DNA", "value": 1.2, "unit": "°C"}, {"measurement": "inhibition at 100 µM", "setting": "NCI-H460", "value": 35, "unit": "%"}, {"measurement": "inhibition at 100 µM", "setting": "A2780 [1]", "value": 33, "unit": "%"}, {"measurement": "inhibition at 100 µM", "setting": "MCF7", "value": 23, "unit": "%"}]}, {"smiles": "Cc1cc(=O)n(Cc2ccc(CNC(=N)N)cc2)nc1CNC(=N)N", "values": [{"measurement": "IC50", "setting": "A2780 [2]", "value": 21, "unit": "µM"}, {"measurement": "ΔTm", "setting": "Salmon testes DNA", "value": 1.2, "unit": "°C"}, {"measurement": "inhibition at 100 µM", "setting": "NCI-H460", "value": 34, "unit": "%"}, {"measurement": "inhibition at 100 µM", "setting": "A2780 [1]", "value": 59, "unit": "%"}, {"measurement": "inhibition at 100 µM", "setting": "MCF7", "value": 22, "unit": "%"}]}]}
